From ChEMBL document CHEMBL1131448 (J Med Chem, 1998)
pIC50: −log10 of the molar value.

The molecules below were run on HT-29 (assay: Antitumor activity was measured on HT-29 xenografts after 0.32 mg/kg ip dose.). Conditions: route intraperitoneal.
Assay type: functional, Homo sapiens
Summary of the method: (§1)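 Female NCr nu/nu athymic mice, 4-6 weeks old, given sc HT-29 cells (5 × 10^6/animal, left dorsum). Randomised at day 10 at about 175 mm³ mean tumour (5/treated group, 10 controls). Drug in DMSO (3%)/Tween 20 (2%)/0.9% NaCl given ip daily, 4 days on/3 off, ×3 (12 injections). Caliper volume (w²l)/2 three times weekly with body weight. T-C delay in days to reach 250% of starting volume.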

SMILES	Tumor growth delay [days]
CCC1(O)CC(=O)OCc2c1cc1n(c2=O)Cc2cc3cc(C)c(F)cc3nc2-1 (stereo unspecified)	7
CCC1(O)CC(=O)OCc2c1cc1n(c2=O)Cc2cc3cc(OC)c(F)cc3nc2-1 (stereo unspecified)	12
CCC1(O)CC(=O)OCc2c1cc1n(c2=O)Cc2cc3cc(F)c(F)cc3nc2-1 (stereo unspecified)	25
CCC1(O)CC(=O)OCc2c1cc1n(c2=O)Cc2cc3cc(F)c(Cl)cc3nc2-1 (stereo unspecified)	1

The molecules below were run on HT-29 (assay: Antitumor activity was measured on HT-29 xenografts after 0.625 mg/kg ip dose.). Conditions: route intraperitoneal.
Assay type: functional, Homo sapiens
Summary of the method: as §1

SMILES	Tumor growth delay [days]
CC[C@@]1(O)C(=O)OCc2c1cc1n(c2=O)Cc2cc3ccccc3nc2-1 [CAMPTOTHECIN]	4
CCC1(O)CC(=O)OCc2c1cc1n(c2=O)Cc2cc3cc(F)c(Cl)cc3nc2-1 (stereo unspecified)	2

The molecules below were run on HT-29 (assay: Antitumor activity was measured on HT-29 xenografts after 0.625 mg/kg ip dose; td = 'toxic dose'). Conditions: Homo sapiens.
Assay type: functional, organism-based
Parameters: dose 0.625 mg/kg
Summary of the method: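 Female NCr nu/nu athymic mice, 4-6 weeks old, bearing sc HT-29 tumours (5 × 10⁶ cells, left dorsal surface). Dosing began at about 175 mm³ (day 10), 5 mice per group and 10 controls. Drug given ip in DMSO (3%)/Tween 20 (2%)/0.9% NaCl, daily 4 days on/3 off, three cycles. Calipers three times weekly; T-C growth delay in days to reach 250% of starting volume.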

SMILES	Tumor growth delay
CCC1(O)CC(=O)OCc2c1cc1n(c2=O)Cc2cc3cc(F)c(F)cc3nc2-1 (stereo unspecified)	Toxic dose

What follows are molecules tested on HT-29 (assay: Antitumor activity was measured on HT-29 xenografts after 0.625 mg/kg ip dose; toxic dose). Conditions: Homo sapiens.
Assay type: functional, organism-based
Parameters: dose 0.625 mg/kg
Summary of the method: as §1

SMILES	Tumor growth delay
CCC1(O)CC(=O)OCc2c1cc1n(c2=O)Cc2cc3cc(C)c(F)cc3nc2-1 (stereo unspecified)	Toxic
CCC1(O)CC(=O)OCc2c1cc1n(c2=O)Cc2cc3cc(OC)c(F)cc3nc2-1 (stereo unspecified)	Toxic

These molecules were tested on HT-29 (assay: Antitumor activity was measured on HT-29 xenografts after 1.25 mg/kg ip dose.). Conditions: route intraperitoneal.
Assay type: functional, Homo sapiens
Summary of the method: as §1

SMILES	Tumor growth delay [days]
CCC1(O)CC(=O)OCc2c1cc1n(c2=O)Cc2cc3cc(F)c(Cl)cc3nc2-1 (stereo unspecified)	7

The molecules below were run on HT-29 (assay: Antitumor activity was measured on HT-29 xenografts after 1.25 mg/kg ip dose; td = ' toxic dose'). Conditions: Homo sapiens.
Assay type: functional, organism-based
Parameters: dose 1.25 mg/kg
Summary of the method: as §1

SMILES	Tumor growth delay
CC[C@@]1(O)C(=O)OCc2c1cc1n(c2=O)Cc2cc3ccccc3nc2-1 [CAMPTOTHECIN]	Toxic

These molecules were tested on HT-29 (assay: Antitumor activity was measured on HT-29 xenografts after 2.5 mg/kg ip dose; td =' toxic dose'). Conditions: Homo sapiens.
Assay type: functional, organism-based
Parameters: dose 2.5 mg/kg
Summary of the method: as §1

SMILES	Tumor growth delay
CCC1(O)CC(=O)OCc2c1cc1n(c2=O)Cc2cc3cc(F)c(Cl)cc3nc2-1 (stereo unspecified)	Toxic dose

Each molecule was assayed on K562 (assay: Antiproliferative activity measured against K562adr leukemia cells.). Conditions: Homo sapiens.
Assay type: functional, cell-based
Summary of the method: (§2)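 Cells seeded 24 h before treatment (3000/well A427, MCF7mdr, K562adr; 1500/well PC-3) in DMEM with 10% heat-inactivated FCS, penicillin/streptomycin, 2 mM glutamine. Drug from DMSO (0.1% final) at 5 × 10^-13 to 1 × 10^-6 M final, 72 h exposure. Viability by WST-1 formazan colorimetry. Two experiments, eight determinations per concentration. IC50 by linear regression on linear part of sigmoid.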

SMILES	pIC50
CCC1(O)CC(=O)OCc2c1cc1n(c2=O)Cc2cc3cc(C)c(F)cc3nc2-1 (stereo unspecified)	7.85
COc1cccc2c1C(=O)c1c(O)c3c(c(O)c1C2=O)C[C@@](O)(C(=O)CO)C[C@@H]3O[C@H]1C[C@H](N)[C@H](O)[C@H](C)O1 [DOXORUBICIN]	4.82
CCC1(O)CC(=O)OCc2c1cc1n(c2=O)Cc2cc3cc(OC)c(F)cc3nc2-1 (stereo unspecified)	7.74
CCC1(O)CC(=O)OCc2c1cc1n(c2=O)Cc2cc3cc(F)c(F)cc3nc2-1 (stereo unspecified)	7.18
CCC1(O)CC(=O)OCc2c1cc1n(c2=O)Cc2cc3ccccc3nc2-1 (stereo unspecified)	7.33
CCC1(O)CC(=O)OCc2c1cc1n(c2=O)Cc2cc3cc(F)ccc3nc2-1 (stereo unspecified)	7.20
CCc1c2c(nc3ccccc13)-c1cc3c(c(=O)n1C2)COC(=O)CC3(O)CC (stereo unspecified)	7.48
CC[C@@]1(O)C(=O)OCc2c1cc1n(c2=O)Cc2cc3ccccc3nc2-1 [CAMPTOTHECIN]	7.24
CCC1(O)CC(=O)OCc2c1cc1n(c2=O)Cc2cc3cc(F)c(Cl)cc3nc2-1 (stereo unspecified)	7.70
CCC1(O)CC(=O)OCc2c1cc1n(c2=O)Cc2cc3cc(Cl)ccc3nc2-1 (stereo unspecified)	8.59
CCC1(O)CC(=O)OCc2c1cc1n(c2=O)Cc2cc3cc(C)c(Cl)cc3nc2-1 (stereo unspecified)	8.54
CCC1(O)CC(=O)OCc2c1cc1n(c2=O)Cc2cc3cc4c(cc3nc2-1)OCO4 (stereo unspecified)	7.43
CC[C@@]1(O)C(=O)OCc2c1cc1n(c2=O)Cc2cc3c(CN(C)C)c(O)ccc3nc2-1 [TOPOTECAN]	5.96

The molecules below were run on MCF7 (assay: Antiproliferative activity measured against MCF-7-mdr cells.). Conditions: Homo sapiens.
Assay type: functional, cell-based
Summary of the method: as §2

SMILES	pIC50
CCC1(O)CC(=O)OCc2c1cc1n(c2=O)Cc2cc3cc(C)c(F)cc3nc2-1 (stereo unspecified)	11.00
COc1cc([C@@H]2c3cc4c(cc3[C@@H](O[C@@H]3O[C@@H]5CO[C@@H](C)O[C@H]5[C@H](O)[C@H]3O)[C@H]3COC(=O)[C@H]23)OCO4)cc(OC)c1O [ETOPOSIDE]	4.17
CCC1(O)CC(=O)OCc2c1cc1n(c2=O)Cc2cc3cc(OC)c(F)cc3nc2-1 (stereo unspecified)	8.66
CCC1(O)CC(=O)OCc2c1cc1n(c2=O)Cc2cc3ccccc3nc2-1 (stereo unspecified)	7.68
CCc1c2c(nc3ccccc13)-c1cc3c(c(=O)n1C2)COC(=O)CC3(O)CC (stereo unspecified)	7.68
CC[C@@]1(O)C(=O)OCc2c1cc1n(c2=O)Cc2cc3ccccc3nc2-1 [CAMPTOTHECIN]	8.51
CCC1(O)CC(=O)OCc2c1cc1n(c2=O)Cc2cc3cc(F)c(Cl)cc3nc2-1 (stereo unspecified)	8.77
CCC1(O)CC(=O)OCc2c1cc1n(c2=O)Cc2cc3cc(Cl)ccc3nc2-1 (stereo unspecified)	8.89
CCC1(O)CC(=O)OCc2c1cc1n(c2=O)Cc2cc3cc4c(cc3nc2-1)OCO4 (stereo unspecified)	9.26
CC[C@@]1(O)C(=O)OCc2c1cc1n(c2=O)Cc2cc3c(CN(C)C)c(O)ccc3nc2-1 [TOPOTECAN]	6.38

What follows are molecules tested on PC-3 (assay: Antiproliferative activity measured against PC-3 human prostate adenocarcinoma). Conditions: PC-3, Prostate gland.
Assay type: functional, cell-based
Summary of the method: as §2

SMILES	pIC50
CCC1(O)CC(=O)OCc2c1cc1n(c2=O)Cc2cc3cc(C)c(F)cc3nc2-1 (stereo unspecified)	> 12.00
COc1cc([C@@H]2c3cc4c(cc3[C@@H](O[C@@H]3O[C@@H]5CO[C@@H](C)O[C@H]5[C@H](O)[C@H]3O)[C@H]3COC(=O)[C@H]23)OCO4)cc(OC)c1O [ETOPOSIDE]	5.64
COc1cccc2c1C(=O)c1c(O)c3c(c(O)c1C2=O)C[C@@](O)(C(=O)CO)C[C@@H]3O[C@H]1C[C@H](N)[C@H](O)[C@H](C)O1 [DOXORUBICIN]	6.41
CCC1(O)CC(=O)OCc2c1cc1n(c2=O)Cc2cc3cc(OC)c(F)cc3nc2-1 (stereo unspecified)	> 12.00
CCC1(O)CC(=O)OCc2c1cc1n(c2=O)Cc2cc3cc(F)c(F)cc3nc2-1 (stereo unspecified)	12.00
CCC1(O)CC(=O)OCc2c1cc1n(c2=O)Cc2cc3ccccc3nc2-1 (stereo unspecified)	7.22
CCC1(O)CC(=O)OCc2c1cc1n(c2=O)Cc2cc3cc(F)ccc3nc2-1 (stereo unspecified)	9.24
CCc1c2c(nc3ccccc13)-c1cc3c(c(=O)n1C2)COC(=O)CC3(O)CC (stereo unspecified)	7.55
CC[C@@]1(O)C(=O)OCc2c1cc1n(c2=O)Cc2cc3ccccc3nc2-1 [CAMPTOTHECIN]	7.24
CCC1(O)CC(=O)OCc2c1cc1n(c2=O)Cc2cc3cc(F)c(Cl)cc3nc2-1 (stereo unspecified)	7.92
CCC1(O)CC(=O)OCc2c1cc1n(c2=O)Cc2cc3cc(Cl)ccc3nc2-1 (stereo unspecified)	7.74
CCC1(O)CC(=O)OCc2c1cc1n(c2=O)Cc2cc3cc(C)c(Cl)cc3nc2-1 (stereo unspecified)	8.44
CCC1(O)CC(=O)OCc2c1cc1n(c2=O)Cc2cc3cc4c(cc3nc2-1)OCO4 (stereo unspecified)	> 12.00
CC[C@@]1(O)C(=O)OCc2c1cc1n(c2=O)Cc2cc3c(CN(C)C)c(O)ccc3nc2-1 [TOPOTECAN]	6.80

What follows are molecules tested on HT-29 (assay: Antitumor activity was measured on HT-29 xenografts after 0.16 mg/kg ip dose.). Conditions: route intraperitoneal.
Assay type: functional, Homo sapiens
Summary of the method: as §1

SMILES	Tumor growth delay [days]
CCC1(O)CC(=O)OCc2c1cc1n(c2=O)Cc2cc3cc(C)c(F)cc3nc2-1 (stereo unspecified)	4
CCC1(O)CC(=O)OCc2c1cc1n(c2=O)Cc2cc3cc(OC)c(F)cc3nc2-1 (stereo unspecified)	4
CCC1(O)CC(=O)OCc2c1cc1n(c2=O)Cc2cc3cc(F)c(F)cc3nc2-1 (stereo unspecified)	8

The molecules below were run on A-427 (assay: Antiproliferative activity measured against A427 human lung carcinoma). Conditions: not given.
Assay type: functional, cell-based
Summary of the method: as §2

SMILES	pIC50
CCC1(O)CC(=O)OCc2c1cc1n(c2=O)Cc2cc3cc(C)c(F)cc3nc2-1 (stereo unspecified)	12.09
CCC1(O)CC(=O)OCc2c1cc1n(c2=O)Cc2cc3cc(OC)c(F)cc3nc2-1 (stereo unspecified)	11.08
CCC1(O)CC(=O)OCc2c1cc1n(c2=O)Cc2cc3cc(F)c(F)cc3nc2-1 (stereo unspecified)	10.00
CCC1(O)CC(=O)OCc2c1cc1n(c2=O)Cc2cc3ccccc3nc2-1 (stereo unspecified)	7.92
CCC1(O)CC(=O)OCc2c1cc1n(c2=O)Cc2cc3cc(F)ccc3nc2-1 (stereo unspecified)	8.11
CC[C@@]1(O)C(=O)OCc2c1cc1n(c2=O)Cc2cc3ccccc3nc2-1 [CAMPTOTHECIN]	7.62
CCC1(O)CC(=O)OCc2c1cc1n(c2=O)Cc2cc3cc(F)c(Cl)cc3nc2-1 (stereo unspecified)	10.64
CCC1(O)CC(=O)OCc2c1cc1n(c2=O)Cc2cc3cc(Cl)ccc3nc2-1 (stereo unspecified)	9.44
CCC1(O)CC(=O)OCc2c1cc1n(c2=O)Cc2cc3cc(C)c(Cl)cc3nc2-1 (stereo unspecified)	10.51
CCC1(O)CC(=O)OCc2c1cc1n(c2=O)Cc2cc3cc4c(cc3nc2-1)OCO4 (stereo unspecified)	9.21
CC[C@@]1(O)C(=O)OCc2c1cc1n(c2=O)Cc2cc3c(CN(C)C)c(O)ccc3nc2-1 [TOPOTECAN]	7.31

The molecules below were run on DNA topoisomerase 1 (Bos taurus) (assay: Effect on Topo-I-mediated relaxation of supercoiled pUC19 plasmid DNA in calf thymus at 100 uM). Conditions: not given.

SMILES	Relaxed DNA [%]
CCC1(O)CC(=O)OCc2c1cc1n(c2=O)Cc2cc3cc(C)c(F)cc3nc2-1 (stereo unspecified)	18
CCC1(O)CC(=O)OCc2c1cc1n(c2=O)Cc2cc3cc(OC)c(F)cc3nc2-1 (stereo unspecified)	26
CC[C@]1(O)CC(=O)OCc2c1cc1n(c2=O)Cc2cc3ccccc3nc2-1	100
CCC1(O)CC(=O)OCc2c1cc1n(c2=O)Cc2cc3cc(F)c(F)cc3nc2-1 (stereo unspecified)	56
CCC1(O)CC(=O)OCc2c1cc1n(c2=O)Cc2cc3ccccc3nc2-1 (stereo unspecified)	60
CCC1(O)CC(=O)OCc2c1cc1n(c2=O)Cc2cc3cc(F)ccc3nc2-1 (stereo unspecified)	47
CC[C@@]1(O)CC(=O)OCc2c1cc1n(c2=O)Cc2cc3ccccc3nc2-1	45
CCc1c2c(nc3ccccc13)-c1cc3c(c(=O)n1C2)COC(=O)CC3(O)CC (stereo unspecified)	34
CCC1(O)CC(=O)OCc2c1cc1n(c2=O)Cc2cc3cc4c(cc3nc2-1)OCCO4 (stereo unspecified)	50
CCC1(O)CC(=O)OCc2c1cc1n(c2=O)Cc2cc3cc(F)c(Cl)cc3nc2-1 (stereo unspecified)	61
CCC1(O)CC(=O)OCc2c1cc1n(c2=O)Cc2cc3cc(Cl)ccc3nc2-1 (stereo unspecified)	57
CCC1(O)CC(=O)OCc2c1cc1n(c2=O)Cc2cc3cc(C)c(Cl)cc3nc2-1 (stereo unspecified)	59
CCC1(O)CC(=O)OCc2c1cc1n(c2=O)Cc2cc3cc4c(cc3nc2-1)OCO4 (stereo unspecified)	58
